Data: the EternaBench riboswitch data

Test system: MS2 coat protein
Test: apparent Kd, MS2 coat protein; higher = weaker binding; RNA-MaP array; theophylline 2 mM where present
Outline: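 Binding was read on Illumina sequencing-chip clusters where stalled E. coli RNA polymerase had transcribed each design. A titration of SNAP-549-labelled MS2 coat protein began at 0.7 or 1.5 nM and doubled to 3 µM, once without ligand and once with constant ligand, in 100 mM Tris-HCl pH 7.5, 80 mM KCl, 4 mM MgCl2, BSA, DTT, yeast tRNA and Tween-20. The apparent Kd is the median of filtered per-cluster binding-curve fits, based on green signal normalised to red-channel RNA signal and control-cluster median Fmax.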

[1] = designed as: ON switch for theophylline, no ligand
[2] = ligand present: theophylline, designed as: ON switch for theophylline
[3] = designed as: OFF switch for theophylline, no ligand
[4] = ligand present: theophylline, designed as: OFF switch for theophylline

| Sequence | apparent Kd [1] [nM] | apparent Kd [2] [nM] | apparent Kd [3] [nM] | apparent Kd [4] [nM] |
| --- | --- | --- | --- | --- |
| AUCGUACCUAAUGAUACCAGCAAGUGAUCAUAACAUGAGGAUCACCCAUGUAAUCAGUGAUGCCCUUGGCAGCAUAAUCGUUACA | 163 | 127 |  |  |
| AUGUCAUUGGUGUAGCUGUGAAAUGGCGAUACCAGCGUGGAAACACGCCCUUGGCAGCGCCAAAACAUGAGGAUCACCCAUGUUA |  |  | 87.6 | 272 |
| GUGAGGUUUGAUGAUACCAGAUGUGGUGGGAACAUGAGGAUCACCCAUGUUGUGAAACAGGUCCCUUGGCAGCAUGAGAGAGCUU | 47.8 | 44.3 |  |  |
| AGAUGCCACUGUGGAUAGCACGAUGCCGAUACCAGCUAGGAAACUAGCCCUUGGCAGCGGUACAUGAGGAUCACCCAUGUAUCCU |  |  |  | 75 |
| AAUUGCGUUGGUGAGGCGGUUAAUGGCGAUACCAGCGUGGAAACACGCCCUUGGCAGCGCCAAAACAUGAGGAUCACCCAUGUUA |  |  | 73.5 | 200 |
| AUAAGUAUGUUUUCGUGUUUUAUUACAGAUACCAGACUAUACGUUGUCCCUUGGCAGCUGGAUUACAUGAGGAUCACCCAUGUUG |  |  | 23.1 | 53 |
| UAUUUGGUGCGCGAGCGUUGGAUAAUUGAUACCAGUGAAGAAGAGCGCCCUUGGCAGCGAAUCCUAACAUGAGGAUCACCCAUGU | 41 | 56.7 |  |  |
| ACUAGUUGUGCAGAUACCAGACAUGAGGAUCACCCAUGUUUGGGAUGUUCGCAUCUUCCUGUCCCUUGGCAGCUGUACAUCUAGA |  |  | 82.5 | 44.6 |
| GCACCAGGUACGGAUACCAGAAUUUGCCAAUUGGGUGAACAUGAGGAUCACCCAUGUUAUUUCCCUUGGCAGCCGUACCUGGUGC |  |  | 8.75 | 15.9 |
| UGUAUGUGAAGUGAUACCAGUCCAUAAACUGGAACAUGAGGAUCACCCAUGUAAUGGGUGGACCCUUGGCAGCACUUCUCAUACU | 122 | 136 |  |  |
| AUUUUUCUAUCAGAUACCAGACAACUCCAAACAUGAGGAUCACCCAUGUAUUGGGUGUUCGUCCCUUGGCAGCUGUUAAUGUUAA | 16.9 | 9.41 |  |  |
| ACCUACACGGAGACGUGUAGGAGUAAUGAUACCAGCAUGGAGACAUGCCCUUGGCAGCGUUACAUGAGGAUCACCCAUGUACGUU |  |  | 10.2 | 14.1 |
| CAUACUUGAUCCUAUGAGCCUAUUUGUGAUACCAGCAUCUAAAUUUGCCCUUGGCAGCACUAACAUGAGGAUCACCCAUGUUAUA |  |  | 34.9 | 71.8 |
| AAAAUAAAUAAAACACGUAACAUGAAGGAUACCAGACAGGAAACUGUCCCUUGGCAGCCUCUACAUGAGGAUCACCCAUGUCGUG |  | 30.8 |  |  |
| GCACCAGGUACGGAUACCAGCUAUAGGCCCUAUGGGCGACAUGAGGAUCACCCAUGUAAUGGCCCUUGGCAGCUGUACCUGGUGC | 169 | 11.3 |  |  |
| CGAUCUUUCGAAAGAAGGAUCGAUUCUGAUACCAGAGACGAAAGUCUCCCUUGGCAGCAGUGCCAACAUGAGGAUCACCCAUGUA | 22.4 | 21.3 |  |  |
| CGUGUGCGUUCUGAUACCAGAGACAUGAGGAUCACCCAUGUCCGAUCGUCCUGCCUCAGACUCCCUUGGCAGCAGGUUUUGUGCU |  |  | 45.7 | 60.9 |
| GCUUGGGUGGCCCAGCCCUGGCAGGGCGAUACCAGCACGGUAACGUGCCCUUGGCAGCGCACAUGAGGAUCACCCAUGUGGUGCG |  |  | 127 | 266 |
| CGCACAGAGAAUGAUACCAGCGAGGAAGCGACAUGAGGAUCACCCAUGUGCGAAUGAUCCCGCCCUUGGCAGCGUAAGUGAUCCC | 111 | 71.3 |  |  |
| AAAUAAAUCACAUGAGGAUCACCCAUGGAUACCAGGCCUGGAAACAGCCCUUGGCAGCCACAUGAGGAUCACCCAUGUGCUAAUA |  |  | 213 | 219 |
| AAAAUAAAUAAAACACGUAACAUGAAGGAUACCAGCCAGAAAACUGGCCCUUGGCAGCCUCUACAUGAGGAUCACCCAUGUCGUG | 305 | 28 |  |  |
| UGACAUUGCUCAGAUACCAGACAUGAGGAUCACCCAUGUGCCAAACGUACAAUAAUAAAUGUCCCUUGGCAGCUGAGCAAUGUCU |  |  | 11.3 | 101 |
